Assay results reported in ChEMBL document CHEMBL1681705, “Optimisation of ITK inhibitors through successive iterative design cycles” (Bioorg Med Chem Lett, 2011).

Key:
[1] = target: T1, Tyrosine-protein kinase ITK/TSK (Homo sapiens, UniProt Q08881); assay: Inhibition of recombinant GST-tagged full-length ITK expressed in baculovirus expression system after 30 mins by scintillation proximity assay
T1 sequence (Q08881 whole entry): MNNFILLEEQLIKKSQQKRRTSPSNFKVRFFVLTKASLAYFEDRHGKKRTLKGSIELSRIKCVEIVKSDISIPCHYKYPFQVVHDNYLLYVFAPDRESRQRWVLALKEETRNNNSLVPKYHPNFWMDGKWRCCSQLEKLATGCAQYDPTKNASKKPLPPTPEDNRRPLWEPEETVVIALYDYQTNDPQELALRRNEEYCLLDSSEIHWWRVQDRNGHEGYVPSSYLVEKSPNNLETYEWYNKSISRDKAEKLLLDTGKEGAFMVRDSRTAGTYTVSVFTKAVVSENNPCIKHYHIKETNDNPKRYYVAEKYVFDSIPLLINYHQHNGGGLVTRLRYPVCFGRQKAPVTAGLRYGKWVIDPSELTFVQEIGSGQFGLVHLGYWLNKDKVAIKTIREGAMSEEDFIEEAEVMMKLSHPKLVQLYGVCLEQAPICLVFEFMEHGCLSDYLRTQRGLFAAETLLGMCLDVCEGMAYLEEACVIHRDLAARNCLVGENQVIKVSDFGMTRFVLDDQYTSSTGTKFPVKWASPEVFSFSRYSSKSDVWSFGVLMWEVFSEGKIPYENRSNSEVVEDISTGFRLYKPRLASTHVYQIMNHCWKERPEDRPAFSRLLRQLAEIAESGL

[2] = target: Platelet-derived growth factor receptor beta (Homo sapiens) (UniProt P09619); assay: Inhibition of PDGFRbeta at 1 uM
Chain of Platelet-derived growth factor receptor beta (Homo sapiens) (P09619 whole entry): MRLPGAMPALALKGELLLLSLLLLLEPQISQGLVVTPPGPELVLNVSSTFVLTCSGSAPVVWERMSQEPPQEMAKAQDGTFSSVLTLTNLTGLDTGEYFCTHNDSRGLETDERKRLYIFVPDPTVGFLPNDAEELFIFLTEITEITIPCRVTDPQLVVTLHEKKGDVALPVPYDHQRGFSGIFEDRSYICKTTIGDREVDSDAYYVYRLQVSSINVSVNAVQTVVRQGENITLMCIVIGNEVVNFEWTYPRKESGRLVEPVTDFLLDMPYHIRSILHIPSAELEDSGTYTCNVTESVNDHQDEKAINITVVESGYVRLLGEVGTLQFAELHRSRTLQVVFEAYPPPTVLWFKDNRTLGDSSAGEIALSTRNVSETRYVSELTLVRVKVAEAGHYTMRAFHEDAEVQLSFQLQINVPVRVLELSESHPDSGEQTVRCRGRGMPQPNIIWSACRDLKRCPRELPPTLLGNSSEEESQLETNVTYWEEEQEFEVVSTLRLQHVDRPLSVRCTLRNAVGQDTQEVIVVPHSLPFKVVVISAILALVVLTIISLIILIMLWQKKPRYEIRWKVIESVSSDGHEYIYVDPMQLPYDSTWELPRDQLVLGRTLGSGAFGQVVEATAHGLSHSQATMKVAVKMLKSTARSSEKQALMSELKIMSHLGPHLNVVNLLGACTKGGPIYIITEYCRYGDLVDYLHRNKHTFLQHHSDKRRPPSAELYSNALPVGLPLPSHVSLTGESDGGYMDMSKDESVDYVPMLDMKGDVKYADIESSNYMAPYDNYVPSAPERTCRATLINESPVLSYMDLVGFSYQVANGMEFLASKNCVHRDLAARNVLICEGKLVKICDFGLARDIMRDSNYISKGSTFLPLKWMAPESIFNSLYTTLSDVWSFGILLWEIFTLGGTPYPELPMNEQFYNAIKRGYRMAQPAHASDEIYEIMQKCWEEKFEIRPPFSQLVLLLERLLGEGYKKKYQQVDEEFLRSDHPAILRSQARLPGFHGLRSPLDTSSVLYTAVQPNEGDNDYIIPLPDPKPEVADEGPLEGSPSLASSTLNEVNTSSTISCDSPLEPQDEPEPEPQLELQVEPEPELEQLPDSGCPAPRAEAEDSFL
Summary of the method: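 Single-point screen within a 108-kinase selectivity panel. Each kinase was tested with inhibitor at 0.1 and 1.0 micromolar, and activity was recorded as percent inhibition.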

[3] = target: T2, Serine/threonine-protein kinase TBK1 (Homo sapiens) (UniProt Q9UHD2); assay: Inhibition of TBK1 at 1 uM; values are per cent of control
T2 sequence (whole entry): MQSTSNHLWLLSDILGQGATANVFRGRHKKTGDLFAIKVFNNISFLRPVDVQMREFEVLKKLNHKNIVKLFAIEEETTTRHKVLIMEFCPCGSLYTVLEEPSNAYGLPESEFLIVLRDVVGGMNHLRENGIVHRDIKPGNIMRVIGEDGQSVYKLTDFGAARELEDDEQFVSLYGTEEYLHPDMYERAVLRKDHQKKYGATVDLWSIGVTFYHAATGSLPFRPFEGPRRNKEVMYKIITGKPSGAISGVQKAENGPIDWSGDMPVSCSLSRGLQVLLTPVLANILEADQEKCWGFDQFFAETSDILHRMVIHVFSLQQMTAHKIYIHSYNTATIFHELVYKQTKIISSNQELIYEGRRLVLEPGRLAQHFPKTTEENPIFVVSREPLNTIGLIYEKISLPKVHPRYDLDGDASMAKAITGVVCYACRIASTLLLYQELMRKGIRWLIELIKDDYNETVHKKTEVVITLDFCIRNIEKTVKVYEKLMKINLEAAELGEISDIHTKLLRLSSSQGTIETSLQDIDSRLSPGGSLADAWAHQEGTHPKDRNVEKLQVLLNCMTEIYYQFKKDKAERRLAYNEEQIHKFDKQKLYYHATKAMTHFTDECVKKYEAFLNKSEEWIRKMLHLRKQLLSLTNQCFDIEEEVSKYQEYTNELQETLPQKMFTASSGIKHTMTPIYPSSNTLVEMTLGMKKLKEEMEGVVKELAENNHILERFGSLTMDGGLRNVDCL

[4] = target: T3, Protein kinase C epsilon type (Homo sapiens) (UniProt Q02156); assay: Inhibition of PKCepsilon at 1 uM; values are per cent of control
T3 sequence (whole entry): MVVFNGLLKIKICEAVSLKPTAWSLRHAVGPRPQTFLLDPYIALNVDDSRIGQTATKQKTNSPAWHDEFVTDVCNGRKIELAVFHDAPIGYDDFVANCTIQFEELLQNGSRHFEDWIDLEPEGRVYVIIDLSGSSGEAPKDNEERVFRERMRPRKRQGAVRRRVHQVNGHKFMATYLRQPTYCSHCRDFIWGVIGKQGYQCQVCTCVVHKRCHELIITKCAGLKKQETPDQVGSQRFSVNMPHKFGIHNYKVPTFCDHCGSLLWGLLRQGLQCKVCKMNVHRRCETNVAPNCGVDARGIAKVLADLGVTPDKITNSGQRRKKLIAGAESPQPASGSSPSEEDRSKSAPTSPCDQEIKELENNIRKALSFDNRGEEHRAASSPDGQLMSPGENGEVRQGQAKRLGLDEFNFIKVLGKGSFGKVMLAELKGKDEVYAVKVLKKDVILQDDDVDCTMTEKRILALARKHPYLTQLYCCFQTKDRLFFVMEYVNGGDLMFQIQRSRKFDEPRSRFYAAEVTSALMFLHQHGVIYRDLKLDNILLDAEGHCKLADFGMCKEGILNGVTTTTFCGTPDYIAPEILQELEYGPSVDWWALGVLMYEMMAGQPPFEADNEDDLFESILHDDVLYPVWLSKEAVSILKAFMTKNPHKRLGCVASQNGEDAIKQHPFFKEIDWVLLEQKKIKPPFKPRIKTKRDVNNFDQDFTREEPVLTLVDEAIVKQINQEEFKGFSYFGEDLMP

IC50 [1] [nM]	inhibition [2] [%]	residual activity [3] [%]	residual activity [4] [%]	Structure (SMILES)
23	42	9	67	Cc1ccc2cc(-c3n[nH]c4ccc(NC5CCN(Cc6ccccc6)CC5)cc34)[nH]c2c1
11	34	2	21	Cc1ccc2cc(-c3n[nH]c4ccc(NC5CCNC5)cc34)[nH]c2c1 (stereo not drawn)
